Compound activity deposited in PubChem by several laboratories.
TbHK1 inh: blocks Trypanosoma brucei hexokinase 1 activity; 220,000 tested, 0.11% active; recombinant TbHK1, G6PDH-coupled NADH A340; AID 1430; inhibition, % at 10 µM;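 active means inhibition of 50% or more in the single-dose primary screen; inactive means inhibition below 50%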
Runt-CBFb FRET: blocks binding of human RUNX1 Runt domain to CBFb | Cerulean-Runt/Venus-CBFb FRET ratio 530/480, 1 h | 220,000 tested, 0.46% active | AID 1496 | inhibition, % at 20 µM;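 active means inhibition over about 50% at 20 µM in the single-dose screen, limit read from the data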
Target sequence (Q01196 whole entry, looked up, the tested form may be a part): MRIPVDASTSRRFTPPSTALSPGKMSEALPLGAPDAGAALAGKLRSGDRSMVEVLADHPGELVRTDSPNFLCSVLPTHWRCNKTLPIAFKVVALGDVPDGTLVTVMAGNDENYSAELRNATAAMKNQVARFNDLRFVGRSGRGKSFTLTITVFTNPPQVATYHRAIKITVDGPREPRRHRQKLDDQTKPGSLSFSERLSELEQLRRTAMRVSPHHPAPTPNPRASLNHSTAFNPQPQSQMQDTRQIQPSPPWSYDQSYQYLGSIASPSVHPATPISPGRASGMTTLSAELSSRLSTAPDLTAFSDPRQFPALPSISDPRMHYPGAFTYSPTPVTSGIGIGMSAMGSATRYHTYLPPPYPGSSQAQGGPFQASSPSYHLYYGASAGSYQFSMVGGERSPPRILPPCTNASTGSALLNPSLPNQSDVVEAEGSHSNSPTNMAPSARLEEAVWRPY
Target sequence (Q13951 whole entry, looked up, the tested form may be a part): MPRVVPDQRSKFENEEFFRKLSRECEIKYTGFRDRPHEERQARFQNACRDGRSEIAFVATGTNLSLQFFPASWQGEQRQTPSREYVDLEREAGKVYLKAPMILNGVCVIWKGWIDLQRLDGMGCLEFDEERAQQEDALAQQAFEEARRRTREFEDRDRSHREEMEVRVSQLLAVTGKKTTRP
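Assay system: Cerulean-Runt domain / Medium: Tris 50 mM pH 7.5, KCl, K2SO4, 0.01% BSA / Timing: protein complex preformed 1 h, compound exposure 1 h, room temperature, dark / Measured by: FRET, excitation 422 nm, emission at 530 and 480 nm / Evaluation: loss of energy transfer signal / Control set: 5 µM unlabeled CBFb as full-inhibition high control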
p97 ATPase inh: blocks human p97 ATPase activity. 220,000 tested, 0.42% active. inhibition, % at 8 µM. P55072. recombinant p97 ATPase, Kinase-Glo ATP luminescence, 3 h; in the data active means inhibition above about 15%
RanGTP-Imp inh: inhibitors of RanGTP-importin-beta interaction, primary screen, biochemical, FRET, CFP-Ran, YFP-importin-beta, homogeneous. cell-free CFP-Ran/YFP-importin-beta FRET ratio. inhibition, % (concentration not given with the values). 300,000 tested, 1.1% active;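 active means more than half of the replicate wells show a fall in the fluorescence ratio signal beyond about 16%, limit read from the data, passing the limit was not always enough; inconclusive means exactly half of the replicate wells pass the set limit; inactive means fewer than half of replicates pass the limit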
Runt-SMMHC FRET: Runt domain-CBFb-SMMHC interaction inhibition; Cerulean-Runt/Venus-CBFb-SMMHC FRET ratio 530/480, 1 h; inhibition, % at 20 µM; 220,000 tested, 0.74% active; AID 1434;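 active means mean inhibition across duplicate retests at 20 µM reaching about 50%, limit read from the data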;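 further: inhibitors lower the FRET ratio by blocking Runt binding to CBFb-SMMHC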
Hck-Nef inh: blocks Nef-activated human Hck kinase; P08631; Recombinant Hck-YEEI plus Nef, Z-Lyte FRET kinase assay; inhibition, % at 20 µM; 220,000 tested, 0.68% active; AID 463187;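 active means Hck-Nef kinase inhibition above about 50%, limit read from the data; inactive means inhibition below that limit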
Each line names hits and unclear results; the compound was inactive in the other large screens. Sampled rows, rich in hits. Any-hit rate of the full collection: about 2.1%.

CC(C)NC(=O)NC(=O)COC(=O)c1ccccc1F	RanGTP-Imp inh inconclusive
Cn1cc(C(N)=O)c2ccccc21	RanGTP-Imp inh inconclusive
O=C(O)c1ccc(COc2ccccc2Cl)cc1	none
Cc1ccc(S(=O)(=O)CCC(=O)OCC(=O)c2cc(C)ccc2C)cc1	none (no result: TbHK1 inh, Runt-CBFb FRET, p97 ATPase inh, Runt-SMMHC FRET, Hck-Nef inh)
c1cc2ccc3ccc(CN4CCOCC4)c4ccc(c1)c2c34	RanGTP-Imp inh 45 (no result: Runt-CBFb FRET)
COc1ccc(S(=O)(=O)NCCc2cn3nc(C)c(C)nc3n2)cc1F	RanGTP-Imp inh 17 (no result: TbHK1 inh, Runt-CBFb FRET, p97 ATPase inh, Runt-SMMHC FRET, Hck-Nef inh)
CCOC(=O)c1cc2c(=O)n3ccccc3nc2n(CCCOC)c1=NC(C)=O	Runt-CBFb FRET 56.0, Hck-Nef inh 172.9 (not shown: RanGTP-Imp inh)
CCCCN1C=C(C(=O)OC)C(c2ccccc2Cl)C(C(=O)OC)=C1	RanGTP-Imp inh 96, Runt-SMMHC FRET 92
CC(C)OCCCn1c(=NC(=O)c2ccncc2)c(C#N)cc2c(=O)n3ccccc3nc21	RanGTP-Imp inh 57.3, Hck-Nef inh 108.5
O=C(Nc1nccs1)c1ccccc1N=Cc1ccccc1	Runt-SMMHC FRET 58.3
O=C(N[C@@H](Cc1ccc(O)cc1)C(=O)O)c1cccnc1	none
CC(/C=C/c1ccc(OCc2ccccc2)cc1)=N\O	none
Cn1cc(/C=N\NC(=O)C2COc3ccccc3O2)c2ccccc21 (stereo unspecified)	none
CCN(CC)CCN(C(=O)C1=COCCO1)c1nc2c(OC)ccc(OC)c2s1	none (no result: TbHK1 inh, Runt-CBFb FRET, p97 ATPase inh, Runt-SMMHC FRET, Hck-Nef inh)
Cc1ccccc1/C=N/n1c(-c2cc(-c3ccccc3)n[nH]2)n[nH]c1=S	none
COc1ccc(-n2[nH]c(C)cc2=O)cc1	p97 ATPase inh 28, RanGTP-Imp inh inconclusive
O=[N+]([O-])c1ccc(N=Cc2sc3ccccc3c2O)cc1	RanGTP-Imp inh 37.1, Runt-SMMHC FRET 104.9
O=c1oc2cc(O)ccc2c2oc3cc(O)ccc3c12	RanGTP-Imp inh inconclusive, Runt-SMMHC FRET 56.4
C/C(=N\NC(=O)COc1ccc([N+](=O)[O-])cc1)C(C)(C)C	RanGTP-Imp inh inconclusive
CN(C)CCN1C(=O)C(O)=C(C(=O)c2cc3ccccc3o2)C1c1ccccn1 (stereo unspecified)	RanGTP-Imp inh 25
CC1CCc2c(C(=O)N3CCN(S(=O)(=O)c4cccs4)CC3)csc2C1 (stereo unspecified)	none
Cc1occc1-c1nnc(SCC(=O)N(C)c2ccccc2)n1C	RanGTP-Imp inh 26 (no result: TbHK1 inh, Runt-CBFb FRET, p97 ATPase inh, Runt-SMMHC FRET, Hck-Nef inh)
CCOc1ccccc1N1CCN(CC(=O)NCCc2ccc(S(N)(=O)=O)cc2)CC1	none
CCOC(=O)c1cccc(NC(=O)COc2nsnc2N2CCOCC2)c1	none (no result: TbHK1 inh, Runt-CBFb FRET, p97 ATPase inh, Runt-SMMHC FRET, Hck-Nef inh)
CCCc1cc(=O)oc2cc(C)c(CN3CCCC3)c(O)c12	none
CCCCn1c(=O)nc2n(-c3ccc(Cl)cc3)c3ccccc3cc-2c1=O	Runt-CBFb FRET 103, RanGTP-Imp inh 59, Runt-SMMHC FRET 82
Cc1csc2c(=O)sc(NC(=O)c3ccc(F)cc3)nc12	none
NS(=O)(=O)c1ccc(CCNC(=O)c2ccccc2-c2ccccc2)cc1	none (no result: TbHK1 inh, Runt-CBFb FRET, p97 ATPase inh, Runt-SMMHC FRET, Hck-Nef inh)
O=C(c1ccc(Cl)nc1)N1CCN(C/C=C/c2ccccc2)CC1	none
O=C(NCc1ccco1)C1CCC(CNS(=O)(=O)c2cccc3cccnc23)CC1 (stereo unspecified)	none
CCC1(C(=O)OC)CCc2c(cc(OC)c3ccccc23)C1=O (stereo unspecified)	none
O=C(CN1CCN(c2ccccc2)CC1)N/N=C/c1cccc(F)c1	none
O=C(O)c1ccc(N/N=C/c2ccc(-c3cc(Cl)ccc3Cl)o2)cc1	Runt-CBFb FRET 69.8, RanGTP-Imp inh 83.3, Runt-SMMHC FRET 80.3
CCOc1ccc(NC(=S)NNC(=S)Nc2cccc(C(F)(F)F)c2)cc1	RanGTP-Imp inh 22
O=[N+]([O-])c1ccc(-c2n(-c3ccccn3)c3ccccc3[n+]2-c2ccccn2)cc1	none
Cc1ccc2c(c1)CC1(CN2C)C(=O)OC2(CCCCC2)OC1=O	RanGTP-Imp inh 25.9
O=C(NC(=S)Nc1cnc2ccccc2c1)c1ccccc1	Hck-Nef inh 139.3
CCOC(=O)C1C(=O)C=C(c2ccc(NS(C)(=O)=O)cc2)CC1c1ccco1 (stereo unspecified)	Runt-CBFb FRET 78.8
COc1cc(C(=O)Nc2sc3c(c2C#N)CCN(C(C)=O)C3)cc(OC)c1OC	RanGTP-Imp inh 38, Runt-SMMHC FRET 79
[O-][n+]1cccc2c(Br)cc(Br)c(O)c21	none (no result: RanGTP-Imp inh)
